Results on 6 compounds are retold here after ChEMBL document CHEMBL3751760, “Discovery of Novel Potent and Selective Agonists at the Melanocortin-3 Receptor” (J Med Chem, 2015).

For assay [1], the target named is T1, Melanocyte-stimulating hormone receptor (Homo sapiens, UniProt Q01726). As to the kind of experiment: Displacement of 125I-labeled [Nle4,DPhe7]-alpha-MSH from human melanocortin 1 receptor expressed in HEK293 cells incubated for 40 mins by gamma counting analysis. In kind it is cell-based. In a few lines:
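Whole-cell competition on stably transfected HEK293 cells, 100000 cells/well, seeded 48 h ahead. Binding buffer: MEM with Earle's salts, 25 mM HEPES pH 7.4, 0.2% BSA, 1 mM 1,10-phenanthroline, leupeptin, bacitracin. After washing, cells lysed with NaOH/Triton X-100 and read by γ counting.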
A general note: In a radioligand displacement assay an active substance lowers the binding of a labelled ligand.
Target sequence in this assay (Q01726 whole entry): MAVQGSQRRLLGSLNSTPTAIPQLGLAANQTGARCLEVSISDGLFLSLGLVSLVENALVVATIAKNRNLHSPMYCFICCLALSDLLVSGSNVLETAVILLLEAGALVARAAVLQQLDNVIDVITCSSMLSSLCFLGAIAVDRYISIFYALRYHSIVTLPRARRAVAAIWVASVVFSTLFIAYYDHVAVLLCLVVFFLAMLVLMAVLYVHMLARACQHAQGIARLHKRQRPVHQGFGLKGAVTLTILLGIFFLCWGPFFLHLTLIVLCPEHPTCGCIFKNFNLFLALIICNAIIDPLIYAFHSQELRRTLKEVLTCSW

In assay [2] the target is T1, Melanocyte-stimulating hormone receptor. Kind of assay: Agonist activity at human melanocortin 1 receptor expressed in HEK293 cells assessed as increase in intracellular cAMP accumulation incubated for 3 mins relative to MT-2. Type of assay: functional, cell-based. In a few lines:
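Stably transfected HEK293 cells grown in MEM with 10% FBS, penicillin/streptomycin and 1 mM sodium pyruvate, seeded 48 h ahead to 100000 cells/well. Cells preincubated 1 min at 37 °C in EBSS with IBMX (0.5 mM), then exposed to a concentration series for 3 min at 37 °C. Stopped with ice-cold Tris/EDTA, boiled 15 min, cAMP measured by competitive binding kit. Maximal cAMP expressed relative to the MT-II maximum; N = 4.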
Target sequence in this assay (Q01726 whole entry, looked up): as the sequence (Q01726 whole entry) above

For assay [3] the target is unchanged. As to the kind of experiment: Displacement of 125I-labeled [Nle4,DPhe7]-alpha-MSH from human melanocortin 1 receptor expressed in HEK293 cells at 10 uM incubated for 40 mins by gamma counting analysis. In kind it is cell-based. A digest of the protocol:
(§1)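 Whole-cell competition on stably transfected HEK293 cells, 100000 cells/well, seeded 48 h ahead. Binding buffer: MEM with Earle's salts, 25 mM HEPES pH 7.4, 0.2% BSA, 1 mM 1,10-phenanthroline, leupeptin, bacitracin. Unlabeled peptide plus 125I-[Nle4,DPhe7]-α-MSH (0.1386 nM, 100000 cpm/well) for 40 min at 37 °C. After washing, cells lysed with NaOH/Triton X-100 and read by γ counting.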
Target sequence in this assay (Q01726 whole entry, looked up): as the sequence (Q01726 whole entry) above

Assay [4] has the same target. As to the kind of experiment: Agonist activity at human melanocortin 1 receptor expressed in HEK293 cells assessed as intracellular cAMP accumulation incubated for 3 mins in presence of IBMX. In kind it is functional, cell-based. A digest of the protocol:
(§2)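 HEK293 cells stably expressing the receptor were grown in MEM with 10% FBS and seeded 48 h ahead to 100000 cells/well. Cells were preincubated in EBSS with IBMX (0.5 mM) for 1 min at 37 °C, then given varied peptide concentrations for 3 min at 37 °C. The reaction was stopped with ice-cold Tris/EDTA, lysates were boiled 15 min, and cAMP was read by competitive binding kit.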
Target sequence in this assay (Q01726 whole entry): as above

Assay [5] has as its target T2, Melanocortin receptor 3 (Homo sapiens, UniProt P41968). Kind of assay: Displacement of 125I-labeled [Nle4,DPhe7]-alpha-MSH from human melanocortin 3 receptor expressed in HEK293 cells incubated for 40 mins by gamma counting analysis. Type of assay: cell-based.
For assay [6], the target named is T3, Melanocortin receptor 4 (Homo sapiens, UniProt P32245). As to the kind of experiment: Displacement of 125I-labeled [Nle4,DPhe7]-alpha-MSH from human melanocortin 4 receptor expressed in HEK293 cells incubated for 40 mins by gamma counting analysis. Type of assay: cell-based.
In assay [7] the target is T4, Melanocortin receptor 5 (Homo sapiens, UniProt P33032). Kind of assay: Displacement of 125I-labeled [Nle4,DPhe7]-alpha-MSH from human melanocortin 5 receptor expressed in HEK293 cells at 10 uM incubated for 40 mins by gamma counting analysis. Type of assay: cell-based. A digest of the protocol:
as §1

For assay [8], the target named is T2, Melanocortin receptor 3. Kind of assay: Agonist activity at human melanocortin 3 receptor expressed in HEK293 cells assessed as intracellular cAMP accumulation at 10 uM incubated for 3 mins in presence of IBMX. Type of assay: functional, cell-based. In a few lines:
(§3)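 Stably transfected HEK293 cells were grown in MEM with 10% FBS, penicillin/streptomycin and 1 mM sodium pyruvate, and seeded 48 h before assay to 100000 cells/well. Cells were preincubated 1 min at 37 °C in EBSS with IBMX (0.5 mM), then exposed to peptide for 3 min at 37 °C. The reaction was stopped with ice-cold Tris/EDTA, lysates were boiled 15 min, and cAMP was read by competitive binding kit.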
In general terms: cAMP levels reflect the balance of adenylyl cyclase and phosphodiesterase activity.

The target in assay [9] is T3, Melanocortin receptor 4. As to the kind of experiment: Agonist activity at human melanocortin 4 receptor expressed in HEK293 cells assessed as intracellular cAMP accumulation at 10 uM incubated for 3 mins in presence of IBMX. In kind it is functional, cell-based. In a few lines:
as §3

The target in assay [10] is T4, Melanocortin receptor 5. As to the kind of experiment: Agonist activity at human melanocortin 5 receptor expressed in HEK293 cells assessed as intracellular cAMP accumulation at 10 uM incubated for 3 mins in presence of IBMX. In kind it is functional, cell-based. A digest of the protocol: as §3
Assay [11] has as its target T4, Melanocortin receptor 5. Kind of assay: Displacement of 125I-labeled [Nle4,DPhe7]-alpha-MSH from human melanocortin 5 receptor expressed in HEK293 cells incubated for 40 mins by gamma counting analysis. In kind it is cell-based.
In assay [12] the target is T2, Melanocortin receptor 3. Kind of assay: Agonist activity at human melanocortin 3 receptor expressed in HEK293 cells assessed as intracellular cAMP accumulation incubated for 3 mins in presence of IBMX. In kind it is functional, cell-based. In a few lines: as §2
In assay [13] the target is T3, Melanocortin receptor 4. As to the kind of experiment: Agonist activity at human melanocortin 4 receptor expressed in HEK293 cells assessed as intracellular cAMP accumulation incubated for 3 mins in presence of IBMX. In kind it is functional, cell-based. A digest of the protocol: as §2
The target in assay [14] is T4, Melanocortin receptor 5. Kind of assay: Agonist activity at human melanocortin 5 receptor expressed in HEK293 cells assessed as intracellular cAMP accumulation incubated for 3 mins in presence of IBMX. Type of assay: functional, cell-based. In a few lines: as §2
For assay [15], the target named is T2, Melanocortin receptor 3. As to the kind of experiment: Agonist activity at human melanocortin 3 receptor expressed in HEK293 cells assessed as increase in intracellular cAMP accumulation incubated for 3 mins relative to MT-2. Type of assay: functional, cell-based. In a few lines:
(§4)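 Same cAMP protocol in stably transfected HEK293 cells: IBMX (0.5 mM) preincubation for 1 min, then a peptide concentration series for 3 min at 37 °C, and cAMP measured by competitive binding kit.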

Assay [16] addresses T3, Melanocortin receptor 4. Kind of assay: Agonist activity at human melanocortin 4 receptor expressed in HEK293 cells assessed as increase in intracellular cAMP accumulation incubated for 3 mins relative to MT-2. Type of assay: functional, cell-based. A digest of the protocol: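 Same cAMP protocol in stably transfected HEK293 cells: IBMX (0.5 mM) preincubation for 1 min, then a peptide concentration series for 3 min at 37 °C, and cAMP measured by competitive binding kit. Act% max = highest cAMP level reached by the peptide divided by the highest level reached by MT-II, in percent.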

For assay [17], the target named is T4, Melanocortin receptor 5. As to the kind of experiment: Agonist activity at human melanocortin 5 receptor expressed in HEK293 cells assessed as increase in intracellular cAMP accumulation incubated for 3 mins relative to MT-2. Type of assay: functional, cell-based. A digest of the protocol: as §4

Each structure is given as a SMILES string. The source made the active and inactive calls. The rule behind the calls is not given here. Where a SMILES comes first, the peptide text is derived from it. Bridges are numbered along the chain shown (N, C = ends). [ ]: non-standard residue; d: D form. d2Nal = N[C@H](Cc1ccc2ccccc2c1)C(=O)O; Nle = CCCC[C@H](N)C(=O)O

T2 sequence (P41968 whole entry): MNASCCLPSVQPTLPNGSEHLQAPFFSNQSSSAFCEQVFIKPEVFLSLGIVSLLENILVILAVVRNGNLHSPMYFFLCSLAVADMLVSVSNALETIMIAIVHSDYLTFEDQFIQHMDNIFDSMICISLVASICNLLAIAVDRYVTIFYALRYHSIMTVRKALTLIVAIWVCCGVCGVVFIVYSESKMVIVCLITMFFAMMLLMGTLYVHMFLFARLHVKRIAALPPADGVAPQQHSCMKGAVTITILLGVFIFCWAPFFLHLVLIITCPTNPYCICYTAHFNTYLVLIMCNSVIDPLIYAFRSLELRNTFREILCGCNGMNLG
T4 sequence (P33032 whole entry): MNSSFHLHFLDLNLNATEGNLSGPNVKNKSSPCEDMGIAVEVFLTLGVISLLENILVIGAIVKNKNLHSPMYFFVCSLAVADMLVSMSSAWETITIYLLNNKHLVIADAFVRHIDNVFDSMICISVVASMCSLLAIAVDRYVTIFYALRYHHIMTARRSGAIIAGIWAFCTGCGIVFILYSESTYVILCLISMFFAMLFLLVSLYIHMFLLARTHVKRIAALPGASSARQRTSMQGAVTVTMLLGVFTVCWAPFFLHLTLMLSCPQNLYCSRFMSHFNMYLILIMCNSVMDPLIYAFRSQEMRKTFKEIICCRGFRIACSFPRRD
T3 sequence (P32245 whole entry): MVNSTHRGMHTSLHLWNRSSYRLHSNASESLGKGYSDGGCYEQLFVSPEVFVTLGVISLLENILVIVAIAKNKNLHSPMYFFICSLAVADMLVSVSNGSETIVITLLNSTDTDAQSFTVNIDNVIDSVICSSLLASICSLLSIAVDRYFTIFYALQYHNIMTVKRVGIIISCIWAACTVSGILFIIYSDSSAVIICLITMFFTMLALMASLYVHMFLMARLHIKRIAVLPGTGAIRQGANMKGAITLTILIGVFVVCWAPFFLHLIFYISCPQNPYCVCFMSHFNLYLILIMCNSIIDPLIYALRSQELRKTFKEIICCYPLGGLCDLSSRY

The term IC50 denotes the concentration that gives 50% inhibition. Regarding `CCCC[C@H](NC(C)=O)C(=O)N[C@H]1CC(=O)NCCCC[C@@H](C(N)=O)NC(=O)[C@H](Cc2c[nH]c3ccccc23)NC(=O)[C@H](CCCNC(=N)N)NC(=O)[C@@H](Cc2ccc3ccccc3c2)NC(=O)[C@@H]2CCCN2C(=O)[C@@H]2CCCN2C1=O` (Ac-[Nle]DPP[d2Nal]RWK-NH2; lactam 2-8), the IC50 in [1] was > 5000 nM. In addition, the %max in assay [2] came out at 100%.
Regarding `CCCC[C@H](NC(C)=O)C(=O)N[C@@H]1CC(=O)NCCCC[C@H](C(N)=O)NC(=O)[C@H](Cc2c[nH]c3ccccc23)NC(=O)[C@H](CCCNC(=N)N)NC(=O)[C@H](Cc2ccc3ccccc3c2)NC(=O)[C@H]2CCCN2C(=O)[C@@H](Cc2c[nH]c3ccccc23)NC1=O`, the inhibition entry in assay [3] is “inactive”. In addition, the %max in assay [2] was 100%.
The EC50 is the concentration giving half of the maximal effect. Take `CCCC[C@H](NC(C)=O)C(=O)N[C@H]1CC(=O)NCCCC[C@@H](C(N)=O)NC(=O)[C@H](Cc2c[nH]c3ccccc23)NC(=O)[C@H](CCCNC(=N)N)NC(=O)[C@@H](Cc2ccc3ccccc3c2)NC(=O)[C@@H]2CCCN2C(=O)[C@H](Cc2c[nH]c3ccccc23)NC1=O`: the half-maximal effective concentration (EC50) in assay [4] (hek293) is > 1000 nM.
`CCCC[C@H](NC(C)=O)C(=O)N[C@H]1CC(=O)NCCCC[C@@H](C(N)=O)NC(=O)[C@H](Cc2c[nH]c3ccccc23)NC(=O)[C@H](CCCNC(=N)N)NC(=O)[C@@H](Cc2ccccc2)NC(=O)[C@@H]2CCCN2C(=O)[C@@H]2CCCN2C1=O` (Ac-[Nle]DPP[dF]RWK-NH2; lactam 2-8): the half-inhibitory concentration (IC50) in assay [1] is > 5000 nM; on Melanocortin receptor 3 [5], 590 nM; at Melanocortin receptor 4 [6], 1300 nM. Further, the concentration giving a half-maximal response (EC50) in assay [4] is 860 nM. For the same compound, in assay [2], the %max was 100%. Also, at Melanocortin receptor 5 [7], the inhibition result was “inactive”. In addition, the Activity at Melanocortin receptor 3 [8], at Melanocortin receptor 4 [9] and at Melanocortin receptor 5 [10] was 0% in each case.
With `CCCC[C@H](NC(C)=O)C(=O)N[C@H]1CC(=O)NCCCC[C@@H](C(N)=O)NC(=O)[C@H](Cc2c[nH]c3ccccc23)NC(=O)[C@H](CCCNC(=N)N)NC(=O)[C@@H](Cc2ccccc2)NC(=O)[C@@H]2CCCN2C(=O)[C@H](Cc2c[nH]c3ccccc23)NC1=O`, the IC50 in assay [1] (hek293) is > 5000 nM; at Melanocortin receptor 3 [5] (hek293), 580 nM; at Melanocortin receptor 4 [6] (hek293), > 1000 nM; on Melanocortin receptor 5 [11] it was > 1000 nM. Besides, the half-maximal effective concentration (EC50) in assay [4] (hek293) is 26 nM; at Melanocortin receptor 3 [12], > 1000 nM; on Melanocortin receptor 4 [13], 220 nM; on Melanocortin receptor 5 [14], 73 nM.
In the case of `CCCC[C@@H](NC(C)=O)C(=O)N[C@H]1CC(=O)NCCCC[C@@H](C(N)=O)NC(=O)[C@@H](Cc2c[nH]c3ccccc23)NC(=O)[C@@H](CCCNC(=N)N)NC(=O)[C@@H](Cc2ccccc2)NC(=O)[C@@H]2CCCN2C(=O)[C@H](Cc2c[nH]c3ccccc23)NC1=O`, the %max in assay [2] came to 100%; at Melanocortin receptor 3 [15] it was 0%; at Melanocortin receptor 4 [16] it was 84%; on Melanocortin receptor 5 [17] it was 89%.
